The text below walks through data of ChEMBL document CHEMBL1126976, “Hybrids of antibiotics inhibiting protein synthesis. Synthesis and biological activity” (1993).

Molecules are shown by their SMILES. Values after ≈ are worked out from the molar mass of the structure shown. Some results are limits rather than exact numbers.

The subject of experiment [1] is Saccharomyces cerevisiae. Kind of experiment: The compound was tested for inhibition of Polyphenylalanine synthesis in Saccharomyces cerevisiae ribosome system at concentration of 1*10e-4 M; values are per cent of control.
Experiment [2] deals with Saccharomyces cerevisiae. Kind of experiment: The compound was tested for inhibition of Polyphenylalanine synthesis in Saccharomyces cerevisiae ribosome system at concentration of 1*10e-3 M; values are per cent of control.
For experiment [3], the system named is Saccharomyces cerevisiae. Kind of experiment: The compound was tested for inhibition of Polyphenylalanine synthesis in Saccharomyces cerevisiae ribosome system at concentration of 1*10e-5 M; values are per cent of control.
Experiment [4] has as its system Pseudomonas aeruginosa. Put plainly: The compound was tested for minimum inhibitory concentration required for inhibition of microbial growth in Pseudomonas aeruginosa at the Upjohn culture 95. The experiment is classed as functional. An outline of the steps: (§1)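 Agar dilution in brain heart infusion agar with serial 2-fold compound dilutions. Organisms grown overnight on BHIA at 35 °C aerobically and suspended in TSB to 0.5 McFarland. The suspension is diluted 1:20 and spotted as 1-μL drops (~10^4 CFU). Plates incubated 18 h at 35 °C. MIC is the lowest concentration preventing visible growth.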

Another experiment deals with Escherichia coli. Put plainly: The compound was tested for minimum inhibitory concentration required for inhibition of microbial growth in Escherichia coli at the Upjohn culture. Format: functional. In a few lines: as §1
For experiment [5], the system named is Staphylococcus aureus. Put plainly: The compound was tested for minimum inhibitory concentration required for inhibition of microbial growth in staphylococcus aureus at the Upjohn culture 6685. The experiment is classed as functional. In a few lines: as §1
The test system of a further experiment is Streptococcus pyogenes. Put plainly: The compound was tested for minimum inhibitory concentration required for inhibition of microbial growth in Streptococcus pyogenes at the Upjohn culture. Format: functional. In a few lines:
as §1

The nature of experiment [6]: The compound was tested for minimum inhibitory concentration required for inhibition of microbial growth in Salmonella schottmuelleri. The experiment is classed as functional. In a few lines: as §1
For the next experiment, the system named is Klebsiella pneumoniae. Put plainly: The compound was tested for minimum inhibitory concentration required for inhibition of microbial growth in Klebsiella pneumoniae at the Upjohn culture. The experiment is classed as functional. In a few lines: as §1
The subject of experiment [7] is Staphylococcus aureus. Kind of experiment: The compound was tested for minimum inhibitory concentration required for inhibition of microbial growth in staphylococcus aureus at the Upjohn culture 76. The experiment is classed as functional. An outline of the steps: as §1
For experiment [8], the system named is Staphylococcus aureus. Kind of experiment: The compound was tested for minimum inhibitory concentration required for inhibition of microbial growth in staphylococcus aureus at the Upjohn culture 6690. The experiment is classed as functional. An outline of the steps:
as §1

For a further experiment, the system named is Enterococcus faecalis. Put plainly: The compound was tested for minimum inhibitory concentration required for inhibition of microbial growth in Enterococcus faecalis at the Upjohn culture. Format: functional. In a few lines: as §1
In another experiment the test system is Streptococcus pneumoniae. Put plainly: The compound was tested for minimum inhibitory concentration required for inhibition of microbial growth in Streptococcus pneumoniae at the Upjohn culture. The experiment is classed as functional. An outline of the steps:
as §1

The subject of experiment [9] is Pseudomonas aeruginosa. Kind of experiment: The compound was tested for minimum inhibitory concentration required for inhibition of microbial growth in Pseudomonas aeruginosa at the Upjohn culture 6676. The experiment is classed as functional. An outline of the steps:
as §1

For experiment [10], the species on record is Rattus norvegicus. Put plainly: The compound was tested for inhibition of Puromycin reaction with hybrid antibiotics in a rat liver ribosome system concentrations of 2*10e-4 M; values are per cent of control.
The species entered for experiment [11] is Rattus norvegicus. Put plainly: The compound was tested for inhibition of Puromycin reaction with hybrid antibiotics in a rat liver ribosome system concentrations at 1*10e-3 M; values are per cent of control.
For experiment [12], the species on record is Rattus norvegicus. Kind of experiment: The compound was tested for inhibition of Puromycin reaction with hybrid antibiotics in a rat liver ribosome system concentrations of 2*10e-4 M; values are per cent of control. This is another data set of the same source.
The species named for experiment [13] is Rattus norvegicus. Put plainly: The compound was tested for inhibition of Puromycin reaction with hybrid antibiotics in a rat liver ribosome system concentrations at 1*10e-3 M; values are per cent of control. This is another data set of the same source.

In the case of `CSC[S@@+]([O-])CC(CO)NC(=O)/C=C/c1c(C)[nH]c(=O)[nH]c1=O` (some centres undefined), the level, % of control in the experiment with Saccharomyces cerevisiae [1] is 30.3%; in the experiment with Saccharomyces cerevisiae [2], 15.5%; with Saccharomyces cerevisiae [3] it was 44.1%.

By MIC is commonly meant the smallest concentration in the dilution series that meets the test's criterion for growth inhibition. High values mean a less susceptible organism, low ones a more susceptible organism. For the compound `CCCC1CC(C(=O)NC(CO)C(O)c2ccc([N+](=O)[O-])cc2)N(C)C1` (centres undefined), the MIC was over 800 mg/L against Pseudomonas aeruginosa [4]; over 800 mg/L in the experiment with Escherichia coli; 800 mg/L (≈ 2190 µM) with Staphylococcus aureus [5]; 200 mg/L (≈ 547 µM) in the experiment with Streptococcus pyogenes; over 800 mg/L in experiment [6]; 800 mg/L (≈ 2190 µM) with Klebsiella pneumoniae. The figures for the MIC in the experiment on Staphylococcus aureus [7] and with Staphylococcus aureus [8] were 800 mg/L (≈ 2190 µM) and over 800 mg/L, respectively.

`CSC1OC(C(NC(=O)C(Cl)Cl)C(C)O)C(O)C(O)C1O` (centres undefined): the MIC is over 400 mg/L against Pseudomonas aeruginosa [4]; over 400 mg/L against Escherichia coli; over 400 mg/L against Enterococcus faecalis; over 400 mg/L against Staphylococcus aureus [5]; 25 mg/L (≈ 68.6 µM) in the experiment on Streptococcus pneumoniae; over 400 mg/L against Pseudomonas aeruginosa [9]. For the same compound, the MIC with Streptococcus pyogenes is 6.25 mg/L (≈ 17.2 µM); in experiment [6], over 400 mg/L; against Klebsiella pneumoniae, over 400 mg/L; with Staphylococcus aureus [7], 50 mg/L (≈ 137 µM); against Staphylococcus aureus [8] it was 50 mg/L (≈ 137 µM). Also, the values for the level, % of control in the experiment on Saccharomyces cerevisiae [1], in the experiment with Saccharomyces cerevisiae [2] and in the experiment with Saccharomyces cerevisiae [3] were 90.9%, 96.8% and 97.3%, respectively.

In the case of `Cc1nc(O)nc(O)c1/C=C/C(=O)N[C@H]1[C@@H](O)[C@H](n2cnc3c(N(C)C)ncnc32)O[C@@H]1CO`, the level, % of control in the experiment on Saccharomyces cerevisiae [1] came to 95.8%; in the experiment filed under Rattus norvegicus [10], 69%; in the experiment on Saccharomyces cerevisiae [2], 95.7%; in the experiment filed under Rattus norvegicus [11], 76%; with Saccharomyces cerevisiae [3], 106%.

For `O=C(N[C@H](CO)[C@H](O)c1ccc([N+](=O)[O-])cc1)C(Cl)Cl` [CHLORAMPHENICOL], the MIC is 100 mg/L (≈ 309 µM) with Pseudomonas aeruginosa [4]; 3.12 mg/L (≈ 9.66 µM) with Escherichia coli; 6.25 mg/L (≈ 19.3 µM) with Enterococcus faecalis; 6.25 mg/L (≈ 19.3 µM) in the experiment on Staphylococcus aureus [5]; 3.12 mg/L (≈ 9.66 µM) against Streptococcus pneumoniae; 200 mg/L (≈ 619 µM) in the experiment on Pseudomonas aeruginosa [9]. Besides, the MIC came out at 3.12 mg/L (≈ 9.66 µM) with Streptococcus pyogenes; 6.25 mg/L (≈ 19.3 µM) in [6]; 3.12 mg/L (≈ 9.66 µM) in the experiment on Klebsiella pneumoniae; 6.25 mg/L (≈ 19.3 µM) against Staphylococcus aureus [7]; 50 mg/L (≈ 155 µM) against Staphylococcus aureus [8].

Consider `Cc1nc(O)nc(O)c1/C=C/C(=O)NC(CO)C(O)c1ccc([N+](=O)[O-])cc1` (centres undefined), for which the MIC against Pseudomonas aeruginosa [4], against Escherichia coli, in the experiment with Enterococcus faecalis, against Staphylococcus aureus [5], with Streptococcus pneumoniae and in the experiment with Pseudomonas aeruginosa [9] was over 400 mg/L each time. Besides, the MIC against Streptococcus pyogenes is 50 mg/L (≈ 128 µM); in experiment [6], over 400 mg/L; against Klebsiella pneumoniae, over 400 mg/L; in the experiment on Staphylococcus aureus [7] it was over 400 mg/L; with Staphylococcus aureus [8], over 400 mg/L.

In the case of `CCC[C@@H]1C[C@@H](C(=O)N[C@@H]([C@H]2O[C@H](SC)[C@H](O)[C@@H](O)[C@H]2O)[C@@H](C)O)N(C)C1` [LINCOMYCIN], the MIC is over 400 mg/L with Pseudomonas aeruginosa [4]; over 400 mg/L in the experiment on Escherichia coli; 50 mg/L (≈ 123 µM) against Enterococcus faecalis; over 400 mg/L against Staphylococcus aureus [5]; 0.78 mg/L (≈ 1.92 µM) against Streptococcus pneumoniae; over 400 mg/L against Pseudomonas aeruginosa [9]. Also, the minimal inhibitory concentration (MIC) against Streptococcus pyogenes was 0.2 mg/L (≈ 0.492 µM); in experiment [6], over 800 mg/L; against Klebsiella pneumoniae, 400 mg/L (≈ 984 µM); against Staphylococcus aureus [7], 0.78 mg/L (≈ 1.92 µM); in the experiment with Staphylococcus aureus [8] it was 0.78 mg/L (≈ 1.92 µM).

On to `CSC1OC(C(NC(=O)/C=C/c2c(C)nc(O)nc2O)C(C)O)C(O)C(O)C1O` (centres undefined), for which the MIC in the experiment on Pseudomonas aeruginosa [4], against Escherichia coli, in the experiment with Enterococcus faecalis, in the experiment with Staphylococcus aureus [5], in the experiment with Streptococcus pneumoniae and against Pseudomonas aeruginosa [9] was over 400 mg/L throughout. Besides, the minimum inhibitory concentration (MIC) (against Streptococcus pyogenes; in [6]; against Klebsiella pneumoniae; against Staphylococcus aureus [7]; with Staphylococcus aureus [8]) was over 400 mg/L in each case. Moreover, the “level, % of control” value in the experiment listed under Rattus norvegicus [12] is 90%; with Saccharomyces cerevisiae [1], 97.7%; in the experiment filed under Rattus norvegicus [13] it was 91%; in the experiment on Saccharomyces cerevisiae [2] it was 93.4%; with Saccharomyces cerevisiae [3], 101%.
